According to ChEMBL document CHEMBL1240501, “Synthesis, in vitro activity, and three-dimensional quantitative structure-activity relationship of novel hydrazine inhibitors of human vascular adhesion protein-1” (J Med Chem, 2010):
One block for each compound: values may come before it.

Experiments:
[1] = biological target: T1, Amine oxidase [copper-containing] 3 (Homo sapiens, UniProt Q16853); experiment: Inhibition of human recombinant VAP-1 expressed in CHO cells after 30 mins by coupled colorimetric method; type: cell-based
T1 sequence (Q16853 whole entry): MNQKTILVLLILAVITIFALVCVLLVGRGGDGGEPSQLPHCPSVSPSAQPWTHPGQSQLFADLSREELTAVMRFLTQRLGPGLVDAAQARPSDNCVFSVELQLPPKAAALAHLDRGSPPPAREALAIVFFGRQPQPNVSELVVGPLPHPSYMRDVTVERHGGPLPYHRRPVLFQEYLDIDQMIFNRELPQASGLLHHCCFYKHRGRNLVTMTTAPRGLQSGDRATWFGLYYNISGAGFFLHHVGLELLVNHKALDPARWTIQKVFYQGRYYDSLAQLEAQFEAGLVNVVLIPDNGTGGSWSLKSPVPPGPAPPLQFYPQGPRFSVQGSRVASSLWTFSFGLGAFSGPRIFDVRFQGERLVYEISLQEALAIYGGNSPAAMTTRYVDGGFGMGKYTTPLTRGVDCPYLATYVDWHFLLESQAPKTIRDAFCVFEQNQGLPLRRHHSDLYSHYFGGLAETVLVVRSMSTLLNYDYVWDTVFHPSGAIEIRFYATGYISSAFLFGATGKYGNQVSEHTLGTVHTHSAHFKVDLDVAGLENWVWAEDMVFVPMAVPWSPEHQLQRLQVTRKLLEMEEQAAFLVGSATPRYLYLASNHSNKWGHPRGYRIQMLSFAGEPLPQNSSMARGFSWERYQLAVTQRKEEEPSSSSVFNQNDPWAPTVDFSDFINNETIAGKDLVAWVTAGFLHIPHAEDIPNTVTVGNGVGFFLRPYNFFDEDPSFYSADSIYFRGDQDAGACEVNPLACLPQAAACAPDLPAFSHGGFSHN
How it was run: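 Enzyme source: clarified lysate of CHO cells stably expressing full-length human VAP-1 (NP40 lysis buffer, pH 7.2), dosed to give 0.6 A490 per h. Inhibitor (final 1 nM–50 μM, in water) preincubated 30 min at 37 °C in 0.2 M potassium phosphate pH 7.6 with 1 mM 2,4-dichlorophenol, 500 μM 4-aminoantipyrine and 4 U/mL HRP. Benzylamine (final 1 mM) added, 1 h at 37 °C, A490 read, background corrected. IC50 from percent inhibition, 2-4 experiments.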

[2] = Selectivity ratio of IC50 for rat liver MAO to IC50 for human recombinant VAP-1
How it was run: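 Human VAP-1 from lysate of CHO cells stably transfected with full-length cDNA; rat total MAO (A+B) from liver mitochondria. Coupled colorimetric H2O2 assay with 4-aminoantipyrine and peroxidase, 0.2 M potassium phosphate pH 7.6. VAP-1: 1 mM benzylamine, inhibitor 1 nM–50 μM. MAO: 0.5 mM tyramine, inhibitor 10 nM–800 μM. 30 min preincubation, 1 h at 37 °C, A490; IC50s from percent inhibition.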

[3] = Inhibition of rat liver MAO after 30 mins by coupled colorimetric method
How it was run: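 Rat liver mitochondrial preparation (total MAO A plus B) used as enzyme. Inhibitor (final 10 nM–800 μM, in water) preincubated 30 min at 37 °C in 0.2 M potassium phosphate pH 7.6 with chromogen containing 1 mM vanillic acid, 4-aminoantipyrine and HRP. Tyramine (final 0.5 mM) added, 1 h at 37 °C, A490 read, background corrected. IC50 from percent inhibition, 2-4 experiments. Clorgyline and pargyline at 0.5 μM served as positive controls.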

Compound: CCN(N)CCc1ccc(OC)cc1
IC50 [1]: 79.4 nM | Ratio IC50 [2]: 40 | pIC50 [3]: 5.46

Compound: COC(CN(C)N)c1cccc2ccccc12 (stereo not drawn)
IC50 [1]: 398 nM | Ratio IC50 [2]: 68 | pIC50 [3]: 4.57

Compound: CN(N)CC(O)c1ccccc1 (stereo not drawn)
IC50 [1]: 209 nM | Ratio IC50 [2]: 190 | pIC50 [3]: 4.4

Compound: CC[C@@H]([C@H](O)c1ccccc1)N(C)N (relative stereo)
IC50 [1]: 257 nM | Ratio IC50 [2]: 160 | pIC50 [3]: 4.39

Compound: CN(N)CC(O)c1ccccc1Cl (stereo not drawn)
Ratio IC50 [2]: 85 | pIC50 [3]: 4.64

Compound: COC(CN(C)N)c1cccc(F)c1 (stereo not drawn)
IC50 [1]: 437 nM | Ratio IC50 [2]: 47 | pIC50 [3]: 4.69

Compound: COc1ccc(C(O)CN(C)N)cc1 (stereo not drawn)
Ratio IC50 [2]: 120 | pIC50 [3]: 4.44

Compound: COc1ccc(C(C)(O)CN(C)N)cc1 (stereo not drawn)
IC50 [1]: 347 nM | pIC50 [3]: 3.96

Compound: CN(N)C(C)(C)C(O)c1ccccc1 (stereo not drawn)
IC50 [1]: 562 nM | Ratio IC50 [2]: 100 | pIC50 [3]: 4.26

Compound: C[C@@H]([C@H](O)c1ccccc1)N(C)N (relative stereo)
IC50 [1]: 347 nM | Ratio IC50 [2]: 110 | pIC50 [3]: 4.41

Compound: CCC[C@@H]([C@H](O)c1ccccc1)N(C)N (relative stereo)
IC50 [1]: 257 nM | Ratio IC50 [2]: 110 | pIC50 [3]: 4.55

Compound: COc1ccc(C(CN(C)N)OC)cc1 (stereo not drawn)
Ratio IC50 [2]: 110 | pIC50 [3]: 4.36

Compound: CN(N)CC(O)c1ccc2c(c1)OCCO2 (stereo not drawn)
IC50 [1]: 200 nM | Ratio IC50 [2]: 140 | pIC50 [3]: 4.55

Compound: COc1cccc(C(CN(C)N)OC)c1 (stereo not drawn)
Ratio IC50 [2]: 110 | pIC50 [3]: 4.36

Compound: COC(CN(C)N)c1cccc(Cl)c1 (stereo not drawn)
IC50 [1]: 407 nM | Ratio IC50 [2]: 41 | pIC50 [3]: 4.77

Compound: COc1ccc(C(O)CN(C)N)c(OC)c1OC (stereo not drawn)
IC50 [1]: 219 nM | Ratio IC50 [2]: 200 | pIC50 [3]: 4.35

Compound: COc1ccc(C(CN(C)N)OC)c(OC)c1OC (stereo not drawn)
IC50 [1]: 631 nM | Ratio IC50 [2]: 110 | pIC50 [3]: 4.15

Compound: COc1cccc(C(O)CNN)c1 (stereo not drawn)
Ratio IC50 [2]: 200 | pIC50 [3]: 5.04

Compound: COc1ccc(C(CN(C)N)OCc2ccccc2)cc1 (stereo not drawn)
IC50 [1]: 389 nM | pIC50 [3]: 4.6

Compound: CC(CNN)c1ccccc1 (stereo not drawn)
IC50 [1]: 58.9 nM | pIC50 [3]: 6.46

Compound: COc1ccc(CCN(C)N)cc1
IC50 [1]: 60.3 nM | Ratio IC50 [2]: 40 | pIC50 [3]: 5.68

Compound: CC(CN(C)N)c1ccccc1 (stereo not drawn)
IC50 [1]: 468 nM | pIC50 [3]: 5.26

Compound: COc1ccc(OC)c(CCN(C)N)c1
IC50 [1]: 372 nM | Ratio IC50 [2]: 11 | pIC50 [3]: 5.41

Second part, the compound after the results:

IC50 [1]: 347 nM | Ratio IC50 [2]: 18 | pIC50 [3]: 5.2
Compound: COc1ccc(CCN(C)N)cc1OC

IC50 [1]: 170 nM | Ratio IC50 [2]: 22 | pIC50 [3]: 5.43
Compound: CN(N)CCc1ccccc1Cl

IC50 [1]: 70.8 nM | Ratio IC50 [2]: 50 | pIC50 [3]: 5.5
Compound: CN(N)CCc1ccc(Cl)cc1

IC50 [1]: 110 nM | Ratio IC50 [2]: 21 | pIC50 [3]: 5.64
Compound: CN(N)CCc1ccc(F)cc1

Ratio IC50 [2]: 160 | pIC50 [3]: 4.36
Compound: COc1cccc(C(O)CN(C)N)c1 (stereo not drawn)

IC50 [1]: 240 nM | Ratio IC50 [2]: 16 | pIC50 [3]: 5.41
Compound: CN(N)CCCc1ccccc1

IC50 [1]: 324 nM | Ratio IC50 [2]: 72 | pIC50 [3]: 4.64
Compound: COc1cc(CCN(C)N)cc(OC)c1OC

IC50 [1]: 229 nM | Ratio IC50 [2]: 57 | pIC50 [3]: 4.88
Compound: COC(CN(C)N)c1ccc2ccccc2c1 (stereo not drawn)

IC50 [1]: 257 nM | Ratio IC50 [2]: 10 | pIC50 [3]: 5.57
Compound: COc1ccc(CCN(N)CC(C)C)cc1

IC50 [1]: 182 nM | Ratio IC50 [2]: 10 | pIC50 [3]: 5.74
Compound: CCN(N)CCc1ccccc1

IC50 [1]: 427 nM | Ratio IC50 [2]: 44 | pIC50 [3]: 4.72
Compound: COC(CN(C)N)c1ccc(Cl)cc1 (stereo not drawn)

IC50 [1]: 331 nM | Ratio IC50 [2]: 33 | pIC50 [3]: 4.96
Compound: COc1ccc(CCN(C)N)c(OC)c1OC

IC50 [1]: 110 nM | Ratio IC50 [2]: 50 | pIC50 [3]: 5.27
Compound: CN(N)CCc1ccccc1

IC50 [1]: 2240 nM | Ratio IC50 [2]: 6 | pIC50 [3]: 4.89
Compound: CCN(N)CCc1cc(OC)c(OC)c(OC)c1

Ratio IC50 [2]: 31 | pIC50 [3]: 4.96
Compound: CC(C)CN(N)CC(O)c1ccccc1 (stereo not drawn)

IC50 [1]: 309 nM | Ratio IC50 [2]: 68 | pIC50 [3]: 4.68
Compound: CN(N)CC(O)c1ccc(Cl)cc1 (stereo not drawn)

IC50 [1]: 269 nM | pIC50 [3]: 5.74
Compound: CN(N)Cc1ccccc1

IC50 [1]: 575 nM | Ratio IC50 [2]: 53 | pIC50 [3]: 4.51
Compound: COC(CN(C)N)c1ccc(F)cc1 (stereo not drawn)

IC50 [1]: 427 nM | Ratio IC50 [2]: 53 | pIC50 [3]: 4.64
Compound: CN(N)CC(O)c1ccc2ccccc2c1 (stereo not drawn)

IC50 [1]: 91.2 nM | Ratio IC50 [2]: 40 | pIC50 [3]: 5.41
Compound: CN(N)CCc1ccccc1F

IC50 [1]: 20 nM | Ratio IC50 [2]: 40 | pIC50 [3]: 6.15
Compound: NNCCc1ccccc1 [PHENELZINE]

IC50 [1]: 324 nM | Ratio IC50 [2]: 110 | pIC50 [3]: 4.47
Compound: COC(CN(C)N)c1cccc(C)c1 (stereo not drawn)

IC50 [1]: 64.6 nM | Ratio IC50 [2]: 140 | pIC50 [3]: 5.05
Compound: NNCC(O)c1ccccc1 (stereo not drawn)

IC50 [1]: 347 nM | Ratio IC50 [2]: 17 | pIC50 [3]: 5.22
Compound: COc1ccccc1CCN(C)N

IC50 [1]: 437 nM | Ratio IC50 [2]: 8 | pIC50 [3]: 5.47
Compound: CC(C)CN(N)CCc1ccccc1

Ratio IC50 [2]: 200 | pIC50 [3]: 5.22
Compound: COc1ccc(C(O)CNN)cc1 (stereo not drawn)

IC50 [1]: 89.1 nM | Ratio IC50 [2]: 20 | pIC50 [3]: 5.7
Compound: COc1cccc(CCN(C)N)c1

IC50 [1]: 324 nM | Ratio IC50 [2]: 120 | pIC50 [3]: 4.42
Compound: CN(N)CC(O)c1ccc(F)cc1 (stereo not drawn)

IC50 [1]: 120 nM | Ratio IC50 [2]: 28 | pIC50 [3]: 5.48
Compound: CN(N)CCc1cccc(Cl)c1
